ChEMBL document CHEMBL1131063 (J Med Chem, 1998)

Experiments:
[1] = biological target: T1, Phospholipase A2, membrane associated (Homo sapiens) (UniProt P14555); assay: Inhibitory activity against human synovial Phospholipase at 10 uM
T1 sequence (whole entry): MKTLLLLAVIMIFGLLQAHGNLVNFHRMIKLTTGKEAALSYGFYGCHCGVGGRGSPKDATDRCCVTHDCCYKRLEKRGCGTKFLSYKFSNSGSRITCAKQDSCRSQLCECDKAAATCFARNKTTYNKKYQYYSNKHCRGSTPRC
In short: (§1)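 Enzyme diluted in 100 mM Tris-HCl, 1 mM CaCl2, pH 7.5; preincubated 5 min at 37 °C with test compound or vehicle, then 15 min with autoclaved oleate-labeled membranes as substrate. Stopped with ice-cold BSA in saline (final 0.07% w/v), centrifuged 2500g 10 min at 4 °C. Supernatant radioactivity counted by liquid scintillation; percent inhibition at 10 μM, means ± SEM, n = 6.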

[2] = biological target: Phospholipase A2, major isoenzyme (Sus scrofa) (UniProt P00592); assay: Inhibitory activity against Porcine pancreatic secretory Phospholipase A2 at 10 uM; in short: as §1
Chain of Phospholipase A2, major isoenzyme (Sus scrofa) (P00592 23-146 limits assumed): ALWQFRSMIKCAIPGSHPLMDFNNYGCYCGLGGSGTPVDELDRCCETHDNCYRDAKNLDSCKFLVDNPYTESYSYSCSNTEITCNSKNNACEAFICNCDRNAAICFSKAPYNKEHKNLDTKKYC

[3] = biological target: T2, Phospholipase A2 (Apis mellifera) (UniProt P00630); assay: Inhibitory activity against bee secretory Phospholipase A2 enzyme at 10 uM
T2 sequence (whole entry): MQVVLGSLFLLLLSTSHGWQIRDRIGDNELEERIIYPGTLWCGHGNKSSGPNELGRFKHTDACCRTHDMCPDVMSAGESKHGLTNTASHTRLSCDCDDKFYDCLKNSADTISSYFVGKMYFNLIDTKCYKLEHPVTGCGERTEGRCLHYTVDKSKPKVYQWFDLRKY

[4] = test system: Phospholipase A2 (Naja naja); assay: Inhibitory activity against naja naja secretory Phospholipase A2 at 10 uM; details: snake
[5] = biological target: T2, Phospholipase A2 (Apis mellifera); assay: Inhibitory activity against bee secretory Phospholipase A2 enzyme when pre-incubated for 60 minutes
In short: (§2)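 Bee venom PLA2 was incubated at 41 °C with the test compound or methanol (control) in 100 mM Tris-HCl, 1 mM CaCl2, pH 7.5, for varied preincubation times. It was then diluted 2-fold with Tris buffer or with hydroxylamine (final 50 mM, pH 7.5) and held 2 h at 41 °C. PLA2 activity was then assayed. Final compound concentrations were 5–50 μM. n = 6.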

[6] = biological target: T2, Phospholipase A2 (Apis mellifera); assay: Inhibitory activity against bee secretory Phospholipase A2 enzyme when pre-incubated with Hydroxylamine for 15 minutes; in short: as §2
[7] = biological target: T2, Phospholipase A2 (Apis mellifera); assay: Inhibitory activity against bee secretory Phospholipase A2 enzyme when pre-incubated with Tris buffer for 15 minutes; in short: as §2
[8] = biological target: T2, Phospholipase A2 (Apis mellifera); assay: Inhibitory activity against bee secretory Phospholipase A2 enzyme when pre-incubated with Tris buffer for 60 minutes; in short: as §2
[9] = biological target: T2, Phospholipase A2 (Apis mellifera); assay: Inhibitory activity against bee secretory Phospholipase A2 enzyme when pre-incubated with Hydroxylamine for 5 minutes; in short: as §2
[10] = biological target: T2, Phospholipase A2 (Apis mellifera); assay: Inhibitory activity against bee secretory Phospholipase A2 enzyme when pre-incubated for 5 minutes; in short: as §2
[11] = biological target: T2, Phospholipase A2 (Apis mellifera); assay: Inhibitory activity against bee secretory Phospholipase A2 enzyme when pre-incubated for 15 minutes; in short: as §2
[12] = biological target: T2, Phospholipase A2 (Apis mellifera); assay: Inhibitory activity against bee secretory Phospholipase A2 enzyme when pre-incubated with Hydroxylamine for 60 minutes; in short: as §2
[13] = biological target: T2, Phospholipase A2 (Apis mellifera); assay: Inhibitory activity against bee secretory Phospholipase A2 enzyme when pre-incubated with Tris buffer for 5 minutes; in short: as §2
Phospholipase A2 = biological target: T3, Phospholipase A2 (Apis mellifera, UniProt P00630); assay: Inhibitory activity against bee secretory Phospholipase A2 enzyme
T3 sequence (P00630 whole entry): T2 sequence (whole entry)

[14] = biological target: T4, Phospholipase A2, membrane associated (Homo sapiens, UniProt P14555); assay: Inhibitory activity against human synovial recombinant Phospholipase enzyme
T4 sequence (P14555 whole entry): T1 sequence (whole entry)

Mus musculus [15] = assay: Inhibitory activity against carrageenan induced paw edema at a oral dose of 10 mg/kg in mouse 5 hours after carrageenan administration; type: functional
In short: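 Female Swiss mice (20–25 g) were fasted 12 h and dosed orally in ethanol/Tween 80/water (5:5:90), n = 6 per group. One hour later, 0.05 mL of 3% carrageenan was injected subplantar into the right hind paw. Edema was injected minus contralateral paw volume by plethysmometer, expressed as % inhibition versus control. ANOVA with Dunnett's test.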

Mus musculus [16] = assay: Inhibitory activity against carrageenan induced paw edema at a oral dose of 10 mg/kg in mouse 3 hours after carrageenan administration; type: functional
In short: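 Female Swiss mice (20–25 g), fasted 12 h with water available, in groups of six, dosed orally (0.5 mL) in ethanol/Tween 80/water 5:5:90 1 h before subplantar injection of 0.05 mL 3% w/v carrageenan into right hind paw. Paw volumes read by plethysmometer; edema = injected minus contralateral volume; percent inhibition vs vehicle controls; ANOVA with Dunnett's test.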

[17] = biological target: T2, Phospholipase A2 (Apis mellifera); assay: Inhibitory activity against secretory PLA2 enzyme (Bee venom) when pre-incubated with Hydroxylamine for 15 minutes; in short: as §2
[18] = biological target: T2, Phospholipase A2 (Apis mellifera); assay: Inhibition against bee secretory PLA2 enzyme when pre-incubated for 5 minutes; in short: as §2

Row | Compound | inhibition [1] [%] | inhibition [2] [%] | inhibition [3] [%] | inhibition [4] [%] | inhibition [5] [%] | inhibition [7] [%] | inhibition [8] [%] | inhibition [9] [%] | inhibition [11] [%] | inhibition [12] [%] | inhibition [13] [%] | further results
1 | CC1=CCC(C2=CC(=O)OC2O)OC1O (stereo unspecified) | 3.2 | 6.8 | 14.9 | 3 | – | – | – | – | – | – | – | –
2 | CC1=CCC(C2=CC(=O)OC2O)OC1 (stereo unspecified) | 0.1 | 5.6 | 8 | 1.4 | – | – | – | – | – | – | – | –
3 | C=C1CCC[C@H]2[C@](C)(CCC3=CCC(C4=CC(=O)OC4O)OC3)[C@H](C)CC[C@]12C (stereo partly specified) | – | – | – | – | 100 | 95.4 | 98.4 | 81.9 | 93.7 | 99.3 | 95.4 | inhibition [6]: 89.4%; inhibition [10]: 85.8%
4 | CC(C)=CCC/C(C)=C/CC/C(C)=C/CC1=CCC(C2=CC(=O)OC2O)OC1 (stereo unspecified) | 63.1 | 30 | 71.8 | – | 99.7 | 58.7 | 65.3 | 50.1 | 87.1 | 65.1 | 58.5 | inhibition [6]: 51.1%; IC50 (Phospholipase A2): 1.7 µM; IC50 [14]: 4.2 µM; inhibition [10]: 85.6%
5 | C/C=C/CC1=CCC(C2=CC(=O)OC2O)OC1 (stereo unspecified) | 24.8 | 17.6 | 40.1 | 7.1 | – | – | – | – | – | – | – | –
6 | COc1ccc2c(c1)c(CC(=O)O)c(C)n2C(=O)c1ccc(Cl)cc1 [INDOMETHACIN] | – | – | – | – | – | – | – | – | – | – | – | inhibition in vivo at 10 mg/kg (Mus musculus [15]): 42.3%; inhibition in vivo at 10 mg/kg (Mus musculus [16]): 40%
7 | CC1=C(CC/C(C)=C/CCC2=CC[C@H](C3=CC(=O)O[C@H]3O)O[C@H]2O)C(C)(C)CCC1 | 93.2 | 32.3 | 62.5 | – | 91.1 | 44.2 | 47.3 | 21 | 63.3 | 43.1 | 42.4 | inhibition [6]: 28%; inhibition [10]: 49.5%
8 | C/C=C/CC1=CCC(C2=CC(=O)OC2O)OC1O (stereo unspecified) | 21.2 | 15.1 | 24.8 | 1.8 | – | – | – | – | – | – | – | –
9 | CC(C)=CCC/C(C)=C/CC/C(C)=C/CC1=CCC(C2=CC(=O)OC2O)OC1O (stereo unspecified) | 74.6 | 39.8 | 84.2 | 33.6 | 95.1 | 80.9 | 75.2 | 39.1 | 70.3 | 71.5 | 80.8 | inhibition in vivo at 10 mg/kg (Mus musculus [15]): 43.2%; IC50 (Phospholipase A2): 0.5 µM; IC50 [14]: 0.9 µM; inhibition [17]: 56.9%; inhibition in vivo at 10 mg/kg (Mus musculus [16]): 42.9%; inhibition [18]: 48.4%
10 | O=C1C=C(C2CC=C(Cc3ccccc3)CO2)C(O)O1 (stereo unspecified) | 15.5 | 17.4 | 30.3 | 7.6 | – | – | – | – | – | – | – | –
11 | O=C1C=C(C2CC=C(Cc3ccccc3)C(O)O2)C(O)O1 (stereo unspecified) | 11.9 | 16.1 | 16.1 | 7.1 | – | – | – | – | – | – | – | –
12 | O=C1C=C(C2CC=CCO2)C(O)O1 (stereo unspecified) | 42.3 | 0.2 | 9.3 | 10.1 | – | – | – | – | – | – | – | –
13 | O=C1C=C(C2CC=CC(O)O2)C(O)O1 (stereo unspecified) | 18.9 | 1 | 0.7 | 5.2 | – | – | – | – | – | – | – | –
